Screens from PubChem.
RORa activator: activators of orphan receptor RORA, primary screen, cell-based, luminescence. Nuclear receptor ROR-alpha (Homo sapiens), P35398. CHO-K1 Gal4-RORA LBD luciferase reporter; percent increase over mock-subtracted basal signal. activation, % at 10 µM. 1.5% of 65,000 active. AID 560, 2006;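 active = activation above the mean of all tested compounds plus 3 SD, cut at about 49% in these data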;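 also: 0% = DMSO-treated RORA cells and 100% = added signal equal to DMSO minus mock-transfected cells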
SF1 activator: activators of human SF-1, primary screen, cell-based, CHO-K1, Gal4-SF-1 LBD, luciferase luminescence | Steroidogenic factor 1 (Homo sapiens), Q13285 | CHO-K1 Gal4-SF-1 LBD luciferase reporter; % increase over DMSO SF-1-specific signal | activation, % at 10 µM | 1.9% of 65,000 active | AID 522, 2006;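 active = activation above the mean activation of all tested compounds plus 3 SD, cut at about 50% in these data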
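Material: Transient Gal4-SF-1 LBD reporter, CHO-K1 | Input: 4,000 cells/well | Dosing: One dose, 10 µM compound, 1% DMSO | Incubation: 20 h compound treatment, 37 °C | Detection: SteadyLite luciferase luminescence | Evaluation: Percent activation relative to DMSO median and mock-transfected background | Benchmarks: DMSO-treated SF-1-transfected cells as negative, DMSO-treated mock-transfected cells lacking SF-1 as background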
M1 agonist: M1 muscarinic receptor agonists, primary screen, CHO-M1 cells, Fluo-4 calcium, agonist mode. B-score at 10 µM. Muscarinic acetylcholine receptor M1. AID 626, 2007. Fluo-4 calcium fluorescence; active compounds read high. 3% of 64,000 active;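 active = fluorescence rise, raw or as B-score row- and column-corrected plate score, outside the 99.7% band of its plate's samples, either direction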
M1 antagonist: antagonists of rat M1 muscarinic receptor. Muscarinic acetylcholine receptor M1 (Rattus norvegicus), P08482. CHO-M1 cells, Fluo-4 calcium, ACh EC80 antagonist mode; active compounds read low. B-score at 10 µM. 3.4% of 64,000 active. AID 628, 2007;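 active = calcium fluorescence response, raw or row-and-column corrected B-score, differing from the plate sample mean either way at a set confidence level, mostly lower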
Target sequence (P08482 whole entry, looked up): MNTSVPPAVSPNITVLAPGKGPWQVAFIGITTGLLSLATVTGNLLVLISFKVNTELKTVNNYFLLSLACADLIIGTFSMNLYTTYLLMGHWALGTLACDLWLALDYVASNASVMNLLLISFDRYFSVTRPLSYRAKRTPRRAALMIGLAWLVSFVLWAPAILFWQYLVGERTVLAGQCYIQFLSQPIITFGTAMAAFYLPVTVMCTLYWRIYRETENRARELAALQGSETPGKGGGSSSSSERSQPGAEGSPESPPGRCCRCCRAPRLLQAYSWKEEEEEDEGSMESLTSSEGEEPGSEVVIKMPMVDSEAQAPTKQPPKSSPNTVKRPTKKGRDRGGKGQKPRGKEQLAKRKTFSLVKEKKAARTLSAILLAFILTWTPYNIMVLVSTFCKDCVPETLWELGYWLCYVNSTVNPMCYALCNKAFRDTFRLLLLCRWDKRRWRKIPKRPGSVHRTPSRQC
MT1-MMP txn act: MT1-MMP promoter reporter activation – cell-based, luciferase luminescence, primary screen; 0.16% of 86,000 active; HT1080 MT1-MMP promoter luciferase reporter, overnight; active compounds read high; activation factor at 10 µM;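 active = activation factor of at least 2 for MT1-MMP transcription at 10 µM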
M1 antag confirm: rat M1 muscarinic receptor antagonists, confirmation, CHO cells, Fluo-4 calcium, duplicate. shares compounds with M1 antagonist. ACh EC80 antagonism; active compounds read low. calcium response (max-min fluorescence) at 10 µM. 43% of 1,700 active;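 active = calcium response below the same-plate mean of wells given acetylcholine alone at its 80%-effect dose, minus 3 SD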;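 also: raw fluorescence intensity difference in arbitrary instrument units and not normalized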
mGluR4 antag: human mGluR4 response to M1 antagonist hits, M1 allosteric modulator project, cell-based, antagonist mode, secondary assay 1; AID 678, 2007; 0.9% of 1,700 active; shares compounds with M1 antagonist; fluorescence response (max-min) at 10 µM; CHO-mGluR4 calcium flux, Fluo-4 fluorescence, glutamate EC80; active compounds read low;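 active = fluorescence response below the plate's average for near-maximal glutamate wells, less 3 SD of those wells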;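 also: raw unnormalized fluorescence span taken in the window right after glutamate addition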
Active calls of the source: *; nt = no result shown. Compounds with a hit are over-represented: about 6.3% of the library has one in this group of screens.

SMILES	RORa activator	SF1 activator	M1 agonist	M1 antagonist	MT1-MMP txn act	M1 antag confirm	mGluR4 antag
O=c1cc(CSc2nnnn2-c2ccccc2)nc2nc[nH]n12	3	9	-0.062	-2.1*	1.1	626	258
O=c1[nH]cnc2c1cnn2Cc1ccccc1	5	15	-0.95	-0.15	1.2	nt	nt
CN1CCC(N(C)CC(=O)Nc2cccc(Oc3ccccc3)c2)CC1	-20	-8	0.28	-2.8*	1.1	454*	236
Cc1cc(C)n(-c2ccc(C(=O)OCC(=O)N(CC(C)C)C3CCS(=O)(=O)C3)cc2)n1 (configuration not stated)	8	0	-1.7	-2.5*	1.1	595	220
CC(=O)Nc1nc(-c2ccccc2)nc(C)c1C(C)=O	-16	-8	0.016	0.19	1	nt	nt
Cc1cc(C)c(S(=O)(=O)NCc2cn3c(C)csc3n2)cc1C	-15	-16	-0.081	-0.43	1.1	nt	nt
CN(Cc1ccccc1)Cc1nc2c(c(=O)n(C)c(=O)n2C)n1Cc1ccc(F)cc1	-3	-11	0.3	-2.6*	1.2	657	223
COC(=O)c1ccccc1NC(=O)c1ccc(COc2ccc(C)c(C)c2)o1	nt	nt	nt	nt	1	nt	nt
COC(=O)c1cc(-c2ccc(Br)cc2)on1	-21	23	-1.1	-0.0079	1	nt	nt
O=c1[nH]c(N2CCCCC2)nc2c1CCCC2	-5	-3	-0.008	-1	1.1	nt	nt
CCN(CC)S(=O)(=O)c1cccc(C(=O)NC(C(=O)Nc2nnc(C3CC3)s2)C(C)C)c1 (configuration not stated)	2	-3	-0.059	-2.6*	1.1	544	256
CCN1CCN(c2ncc(C(=O)Nc3cc(Cl)ccc3OC)c3ccccc23)CC1	17	-2	-0.075	-21*	1.1	21*	247
CSc1ccccc1C(=O)NCC1CCCO1 (configuration not stated)	nt	nt	nt	nt	1.1	nt	nt
Cc1ccc(S(=O)(=O)N(CC(=O)N2CCC(C(N)=O)CC2)c2cccc(C(F)(F)F)c2)cc1	-20	-4	-0.3	-7.3*	1.2	624	217
CCc1nnc(SCC(=O)N2CCCc3ccccc32)nc1CC	10	0	0.25	-3.3*	0.9	655	239
CC1CCN(CCCNC(=O)c2coc3nc4ccccc4nc23)CC1	-12	20	-0.27	-4.8*	1.2	390*	250
Cn1c(=O)n(CCOc2ccccc2Cl)c2ccccc21	37	71*	1.1	-3.5*	1.7	392*	214
O=C(CCC(=O)OCCCC(F)(F)C(F)(F)F)NC1CCCCC1	-16	1	0.59	-8.2*	1.1	636	233
CSc1nc(N(CCO)CCO)c2sc3nc(-c4ccco4)c4c(c3c2n1)CCC4	-10	-7	-0.89	-3.9*	1	524	273
CCOc1cc(C#N)c(NC(=O)c2ccco2)cc1OCC	38	1	0.73	-11*	0.9	623	185
CCOC(=O)C1CCCN(c2nc3ccccc3nc2C(C#N)C(=O)OCC)C1 (configuration not stated)	-1	-10	0.81	-0.72	1.3	nt	nt
CC(C)c1ccc(O)c(N)c1	-6	-10	0.53	-2.6*	1.1	697	208
CC1CCN(C(=O)C2CCN(C(=O)c3cc4sccc4n3Cc3ccc(F)cc3)CC2)CC1	6	4	1.2	-1.1	1	nt	nt
Cc1ccc(-n2ncc3c(=O)n(CC(=O)NC4CCCCC4)cnc32)cc1C	0	12	-1.1	-0.3	1.1	nt	nt
COc1ccc(CCNC(=O)NC23CC4CC(CC(C4)C2)C3)cc1OC	nt	nt	nt	nt	1.2	nt	nt
SMILES	RORa activator	SF1 activator	M1 agonist	M1 antagonist	MT1-MMP txn act	M1 antag confirm	mGluR4 antag
CCCCC(C(=O)NCCC(C)C)N(CCCN1CCOCC1)C(=O)c1snc(C(N)=O)c1N (configuration not stated)	-6	-11	0.69	0.025	1.1	nt	nt
COc1ccc(CN2CCCC(C(=O)N(C)Cc3ccccc3)C2)cc1OC (configuration not stated)	9	1	-0.011	-0.53	1.3	nt	nt
CC(NC(=O)c1ccc(N(C)C)cc1)C(c1cccs1)N1CCN(C)CC1 (configuration not stated)	-2	-3	0.19	-3.9*	1	632	183
CN1CCN(CCCNC(=O)c2cn(C3CCCCC3)c(=O)c3c2c2ccccc2n3C)CC1	2	-10	-0.44	0.36	nt	nt	nt
O=S(=O)(Nc1ccc2c(c1)OCCO2)c1cccc2nsnc12	-15	-7	1.1	-2.7*	nt	362*	225
Cc1ccc2[nH]c3c(N4CCCCCC4)ncnc3c2c1	-78	-74	6.3	-2.7*	1.4	387*	178*
CCCCn1c(CN2CCN(C)CC2)nc2ccccc21	4	-13	0.5	-4*	1	324*	235
CCS(=O)(=O)C(=C1NCCO1)S(=O)(=O)CC	-6	12	-0.51	0.55	1	nt	nt
Cc1cc(/C=N/n2cnnc2)c(C)n1-c1ccc(OCc2ccc(F)cc2)cc1	-70	-86	0.4	-2.4*	1.2	503*	247
COCCSc1ccccc1C(=O)N1CCN(Cc2ccc3c(c2)OCO3)CC1	-9	-15	0.62	0	nt	nt	nt
CCc1nnc(NC(=O)CCC(=O)N2CCN(C3CCCCC3)CC2)s1	-13	9	nt	nt	1.1	nt	nt
COC(=O)[C@@]1(Cc2ccccc2)[C@H]2c3cc(C(=O)N(C)C)n(Cc4ccsc4Br)c3C[C@H]2CN1C(=O)c1ccccc1	nt	nt	nt	nt	1.2	nt	nt
Cc1ccc(-c2nnc3sc(C4COc5ccccc5O4)nn23)cc1 (configuration not stated)	-9	5	0.31	-3.4*	1.1	476	223
